Source: ChEMBL document CHEMBL1124805 (J Med Chem, 1990)

Key:
D(2) dopamine receptor = D(2) dopamine receptor (Rattus norvegicus, UniProt P61169); assay: Binding affinity at rat striatal Dopamine receptor D2 using [3H]- piperone radioligand
D(1A) dopamine receptor = D(1A) dopamine receptor (Rattus norvegicus, UniProt P18901); assay: Binding affinity at rat striatal Dopamine receptor D1 using [3H]- SCH-23390 radioligand
[1] = target: Dopamine receptors; D1 & D2 (Rattus norvegicus) (UniProt P18901+P61169); assay: Ratio of binding affinity of D2 to binding affinity of D1; type: protein assay
Dopamine receptor = Dopamine receptor (Bos taurus, UniProt Q95136+P20288); assay: Agonistic activity against calf striatal Dopamine receptor using [3H]- ADTN radioligand; type: functional
How it was run: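 Calf striatal membranes incubated with the dopamine agonist radioligand (±)-[3H]ADTN at 0.5 nM for 60 min at 25 °C.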

Chain of D(1A) dopamine receptor (P18901 whole entry): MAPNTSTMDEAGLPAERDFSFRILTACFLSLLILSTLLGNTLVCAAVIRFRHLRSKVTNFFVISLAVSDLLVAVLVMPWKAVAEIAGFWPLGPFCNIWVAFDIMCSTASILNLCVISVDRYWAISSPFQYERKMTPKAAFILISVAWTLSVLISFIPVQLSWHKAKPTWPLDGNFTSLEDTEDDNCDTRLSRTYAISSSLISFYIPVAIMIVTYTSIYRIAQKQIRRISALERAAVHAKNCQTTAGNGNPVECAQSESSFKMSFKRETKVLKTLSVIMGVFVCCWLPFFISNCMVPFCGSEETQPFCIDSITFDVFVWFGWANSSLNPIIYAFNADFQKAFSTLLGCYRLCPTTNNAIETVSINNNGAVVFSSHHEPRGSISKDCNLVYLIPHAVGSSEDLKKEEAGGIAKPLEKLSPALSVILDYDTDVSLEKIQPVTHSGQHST
Chain of D(2) dopamine receptor (P61169 whole entry): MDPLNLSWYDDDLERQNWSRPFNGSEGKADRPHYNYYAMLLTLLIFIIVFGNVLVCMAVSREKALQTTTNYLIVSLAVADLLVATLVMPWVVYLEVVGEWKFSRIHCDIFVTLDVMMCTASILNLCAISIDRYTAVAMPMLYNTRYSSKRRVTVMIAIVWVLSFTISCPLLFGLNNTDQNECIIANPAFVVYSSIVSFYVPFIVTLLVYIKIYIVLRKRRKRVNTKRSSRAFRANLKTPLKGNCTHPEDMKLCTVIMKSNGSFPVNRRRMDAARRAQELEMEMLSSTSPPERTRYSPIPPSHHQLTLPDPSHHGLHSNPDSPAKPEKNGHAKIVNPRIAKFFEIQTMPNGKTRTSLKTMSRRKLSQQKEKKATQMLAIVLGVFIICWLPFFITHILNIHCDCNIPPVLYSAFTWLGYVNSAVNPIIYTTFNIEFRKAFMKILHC

Row | Structure (SMILES) | Ki (D(2) dopamine receptor) [nM] | Ki (D(1A) dopamine receptor) [nM] | Potency ratio [1] | Ki (Dopamine receptor) [nM]
1 | CN1CCc2cc(Cl)cc3c2[C@H]1Cc1ccc(O)c(O)c1-3 | 22.3 | 74.5 | 3.3 | –
2 | CN1CCc2cc(Br)cc3c2[C@H]1Cc1ccc(O)c(O)c1-3 | 17.7 | 106 | 6 | –
3 | CCCN1CCc2cc(OC)cc3c2[C@H]1Cc1ccc(O)c(O)c1-3 | 0.17 | 1780 | 10500 | 3.84
4 | COc1cc2c3c(c1)-c1c(ccc(O)c1O)C[C@@H]3N(C)CC2 | 34.7 | < 10000 | > 300 | 162
5 | COc1cc2c3c(c1)-c1c(ccc(O)c1O)C[C@H]3N(C)CC2 | 1.12 | < 10000 | > 9000 | 16.4
6 | CCCN1CCc2cc(O)cc3c2[C@H]1Cc1ccc(O)c(O)c1-3 | 0.053 | 915 | 17300 | 1.15
